pIC50: −log10 of the molar value.
Tests used:
hOGG1 [1] = biological target: T1, hOGG1 (Homo sapiens, UniProt O15527); test: Michaelis–Menten kinetics of hOGG1 with OGR1 probe; format: biochemical
Summary of the method: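 Recombinant hOGG1 (100 nM) was preincubated 15 min at 37 °C in NEBuffer 4 (pH 7.9) with BSA, without or with test compound (200 nM or 2 μM). OGR1 fluorogenic substrate was added at 0.8–10 μM and fluorescence read at 460 nm (excitation 355 nm). Initial rates over 10 min gave Michaelis–Menten curves and Lineweaver–Burk plots, yielding Km and Vmax; kcat = Vmax/[enzyme].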

HEK293T cells = test: Toxicity via MTT assay, HEK293T; format: cell-based, human
Summary of the method: (§1)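 HEK293T cells (1.6×10^4/well, pre-grown 30 h) or HeLa cells (1.2×10^4/well, pre-grown 16 h) were cultured in DMEM with 10% FBS. They were exposed 24 h at 37 °C to test compound at 10 nM–100 μM, with 5% DMSO at 100 μM and 1% DMSO otherwise; medium-only and DMSO-matched controls were included. MTT was added at 0.5 mg/mL final, followed by 20 h solubilisation and absorbance reading at 550 and 650 nm.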

[2] = biological target: MTH1 (human MutT Homolog 1) (Homo sapiens, UniProt P36639); test: Enzyme selectivity screen, MTH1; format: biochemical; settings: 20 μM
[3] = biological target: T2, SMUG1 (single-strand selective monofunctional uracil DNA glycosylase) (Homo sapiens, UniProt Q53HV7); test: Enzyme selectivity screen, SMUG1; format: biochemical; settings: 20 μM
T2 sequence (Q53HV7 1-270): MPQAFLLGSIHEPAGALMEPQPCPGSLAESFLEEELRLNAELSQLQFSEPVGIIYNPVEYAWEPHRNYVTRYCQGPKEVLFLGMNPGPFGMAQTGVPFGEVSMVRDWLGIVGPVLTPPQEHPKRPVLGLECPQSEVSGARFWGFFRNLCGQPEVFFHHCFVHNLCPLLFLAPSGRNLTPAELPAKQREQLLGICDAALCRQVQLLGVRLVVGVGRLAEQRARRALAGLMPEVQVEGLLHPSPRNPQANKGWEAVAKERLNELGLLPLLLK

[4] = biological target: OGG1 activity in HeLa cell lysates (Homo sapiens, UniProt O15527); test: Inhibition of OGG1 activity in HeLa cell lysate; format: biochemical; settings: 0.5 μM, measured at 20 h
OGG1 activity in HeLa cell lysates, sequence (O15527 whole entry): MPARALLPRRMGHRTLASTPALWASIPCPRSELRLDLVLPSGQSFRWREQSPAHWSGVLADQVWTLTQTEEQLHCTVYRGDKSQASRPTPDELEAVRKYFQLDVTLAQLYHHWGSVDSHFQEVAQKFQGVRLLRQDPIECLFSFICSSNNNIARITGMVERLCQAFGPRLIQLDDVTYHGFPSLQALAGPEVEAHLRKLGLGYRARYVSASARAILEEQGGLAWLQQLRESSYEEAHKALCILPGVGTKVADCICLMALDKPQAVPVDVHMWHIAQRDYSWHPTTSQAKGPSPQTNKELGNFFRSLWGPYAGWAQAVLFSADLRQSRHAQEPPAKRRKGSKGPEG
Summary of the method: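 Cells were grown 48 h to confluence in DMEM with 10% FBS. Cytoplasmic fractions came from hypotonic swelling and needle lysis; nucleoplasmic fractions from 0.42 M NaCl extraction. The two were mixed 2:1. Each reaction held 100 ng/µL total protein, 2 µM pOGR1 fluorogenic probe, 10 mM MgCl2 and test compound at 0.5 μM, and ran […] at 37 °C. Fluorescence was read at 460 nm (excitation 355 nm).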

[5] = biological target: T3, hABH3 (human AlkB Homolog 3) (Homo sapiens, UniProt Q96Q83); test: Enzyme selectivity screen, hABH3; format: biochemical; settings: 20 μM
T3 sequence (Q96Q83 1-286): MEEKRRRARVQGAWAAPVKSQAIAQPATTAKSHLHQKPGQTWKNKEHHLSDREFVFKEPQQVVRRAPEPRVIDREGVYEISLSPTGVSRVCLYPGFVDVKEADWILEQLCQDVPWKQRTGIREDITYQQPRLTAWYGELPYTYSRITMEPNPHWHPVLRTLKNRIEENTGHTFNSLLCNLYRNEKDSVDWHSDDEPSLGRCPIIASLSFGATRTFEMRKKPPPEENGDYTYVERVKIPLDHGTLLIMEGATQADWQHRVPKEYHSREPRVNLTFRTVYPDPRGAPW

[6] = biological target: Recombinant His-tagged OGG1 (Homo sapiens, UniProt O15527); test: Surface plasmon resonance; format: binding; settings: Biacore 8K, 1:3 dilution series, highest concentration 4 μM
Recombinant His-tagged OGG1, sequence (O15527 whole entry): as the sequence (O15527 whole entry) above

hOGG1 [7] = biological target: T1, hOGG1; test: OGG1 inhibitor assay with fluorogenic OGR1 probe; format: biochemical
[8] = biological target: T4, hABH2 (human AlkB Homolog 2) (Homo sapiens, UniProt Q6NS38); test: Enzyme selectivity screen, hABH2; format: biochemical; settings: 20 μM
T4 sequence (Q6NS38 1-261): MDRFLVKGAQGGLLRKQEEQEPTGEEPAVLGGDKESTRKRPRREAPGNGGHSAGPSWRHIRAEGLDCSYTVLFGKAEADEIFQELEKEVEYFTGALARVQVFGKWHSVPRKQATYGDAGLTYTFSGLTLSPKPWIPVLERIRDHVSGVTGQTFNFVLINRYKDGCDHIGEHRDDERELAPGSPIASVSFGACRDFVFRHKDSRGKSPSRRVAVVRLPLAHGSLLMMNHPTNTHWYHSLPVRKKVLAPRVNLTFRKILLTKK

[9] = system: dUTPase (deoxyuridine 5′-triphosphate nucleotidohydrolase); test: Enzyme selectivity screen, dUTPase; format: biochemical; settings: 20 μM
[10] = biological target: NUDT16 (nucleoside diphosphate-linked moiety X-type motif 16) (Homo sapiens, UniProt Q96DE0); test: Enzyme selectivity screen, NUDT16; format: biochemical; settings: 20 μM
NUDT16 (nucleoside diphosphate-linked moiety X-type motif 16), sequence (Q96DE0 whole entry, species assumed): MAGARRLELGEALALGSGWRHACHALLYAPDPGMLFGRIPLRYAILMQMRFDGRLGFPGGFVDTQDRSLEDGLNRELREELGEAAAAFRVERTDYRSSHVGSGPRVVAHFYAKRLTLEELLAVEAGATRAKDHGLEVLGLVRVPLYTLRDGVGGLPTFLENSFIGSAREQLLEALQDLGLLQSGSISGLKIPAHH

OGG1 in HeLa cells = OGG1 in HeLa cells (Homo sapiens, UniProt O15527); test: Detection of 8-OG; format: cell-based; settings: 0.5 μM, 24 h, LC/MS-MS
OGG1 in HeLa cells, sequence (O15527 whole entry): as the sequence (O15527 whole entry) above
Summary of the method: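 HeLa cells were seeded at 2×10^6 per 10 cm dish in DMEM with 10% FBS and grown 12 h. They were then exposed 24 h at 37 °C to test compound at 5 or 0.5 μM, with compound-containing medium renewed every 6 h. Controls were untreated cells and H2O2 (0.5 mM) plus CrCl3 (0.3 mM). DNA (5 µg) was digested to nucleosides, and 8-oxodG was quantified by LC-MS/MS with 15N-labelled internal standards and normalised to dG.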

Caco-2 (clone C2BBel) = test: CACO-2 permeability assay; format: in vitro ADME; settings: for Papp avg: average; for Papp R1: replicate R1
HeLa cells = test: Toxicity via MTT assay, HeLa; format: cell-based, human
Summary of the method: as §1

[11] = biological target: OGG1 activity in MCF-7 cell lysates (Homo sapiens, UniProt O15527); test: Inhibition of OGG1 activity in MCF-7 cell lysate; format: biochemical; settings: MCF-7 lysate, 0.5 μM, measured at 20 h
OGG1 activity in MCF-7 cell lysates, sequence (O15527 whole entry): as above

T1 sequence (O15527 whole entry): as above

NC(=O)c1cccc(-c2ccc(S(=O)(=O)Nc3ccc4c(c3)N(C(=O)C3CC3)CCC4)cc2)c1 [Compound 41]
mode of inhibition (hOGG1 [1]; Lineweaver–Burk analysis, 200 nM and 2 μM): competitive inhibitor | kcat (hOGG1 [1]; with 200 nM 41): 0.040 s⁻¹ | kcat (hOGG1 [1]; with 2 μM 41): 0.057 s⁻¹ | toxicity at 10 μM (HEK293T cells; HEK293T (one of two human cell lines), 10 μM): no toxicity | cytotoxicity (MTT) (HEK293T cells; HEK293T, 10 nM to 10 μM, 24 h): little or no cytotoxicity | apparent toxicity (MTT) (HEK293T cells; HEK293T, 100 μM, 24 h): 30–50% | activity against MTH1 [2]: low or negligible | activity against SMUG1 [3]: low or negligible | inhibition of probe signal [4]: 64% | activity against hABH3 [5]: low or negligible | Kd (1:1 kinetic and steady-state models) [6]: consistent with IC50 of the biochemical assay | Enzyme activity, % of control at 2 μM (hOGG1 [7]; 2 μM compound, initial rate (first 12 min)): 4.8 % of control | pIC50 (hOGG1 [7]; OGR1 assay, initial rates method): 7.23 | Enzyme activity, % of control at 200 μM (third column of Table 5) (hOGG1 [7]; head of Table 5 c4 prints 200 μM, initial rate (first 12 min)): 39 ±2.5 % of control | activity against hABH2 [8]: low or negligible | activity against dUTPase [9]: low or negligible | activity against NUDT16 [10]: low or negligible | increase of 8-oxodG levels in DNA relative to mock-treated controls (OGG1 in HeLa cells): 25% | recovery (Caco-2 (clone C2BBel); A-to-B): 65% | Papp avg (Caco-2 (clone C2BBel); A-to-B): 1.25e-05 cm/s | Papp R1 (Caco-2 (clone C2BBel); A-to-B): 1.42e-05 cm/s | recovery (Caco-2 (clone C2BBel); B-to-A): 79% | efflux ratio (Caco-2 (clone C2BBel); B-to-A / A-to-B): 6.2 | Papp avg (Caco-2 (clone C2BBel); B-to-A): 7.74e-05 cm/s | Papp R1 (Caco-2 (clone C2BBel); B-to-A): 6.35e-05 cm/s | toxicity at 10 μM (HeLa cells; HeLa (one of two human cell lines), 10 μM): no toxicity | cytotoxicity (MTT) (HeLa cells; HeLa, 10 nM to 10 μM, 24 h): little or no cytotoxicity | apparent toxicity (MTT) (HeLa cells; HeLa, 100 μM, 24 h): 30–50% | inhibition of probe signal [11]: 95%

Reference: paper PMC5823510 (Journal of the American Chemical Society, 2018)
